From ChEMBL document CHEMBL4257590, “Semisynthesis of Platensimycin Derivatives with Antibiotic Activities in Mice via Suzuki-Miyaura Cross-Coupling Reactions” (J Med Chem, 2018)
Values after ≈ are worked out from the molar mass of the structure shown. Active and inactive are the calls of the source. The calls are words filed in the database; no cut-off is given here.

What was measured:
Staphylococcus aureus [1] = assay: Antibacterial activity against Staphylococcus aureus ATCC 29213 after 16 hrs by agar dilution method; type: functional; details: ATCC 29213, 16 h
Summary of the method: (§1)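 Agar dilution in LB agar with compound (from methanol solutions) at final 0.5–64 μg/ml per plate. Strains grown 16 h at 37 °C, 250 rpm in LB broth, adjusted to OD600 0.25±0.05, diluted 10^4-fold; 2 μl spotted per plate, incubated 16 h at 37 °C. MIC = lowest concentration with no visible colonies; at least two independent experiments. Linezolid and PTM as controls.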

Staphylococcus aureus [2] = assay: Antibacterial activity against methicillin-sensitive Staphylococcus aureus isolate 1 after 16 hrs by agar dilution method; type: functional; details: isolate 1, 16 h; summary of the method: as §1
Staphylococcus aureus [3] = assay: Antibacterial activity against methicillin-sensitive Staphylococcus aureus isolate 2 after 16 hrs by agar dilution method; type: functional; details: isolate 2, 16 h; summary of the method: as §1
Staphylococcus aureus [4] = assay: Antibacterial activity against methicillin-resistant Staphylococcus aureus isolate 3 after 16 hrs by agar dilution method; type: functional; details: isolate 3, 16 h; summary of the method: as §1
Staphylococcus aureus [5] = assay: Antibacterial activity against methicillin-resistant Staphylococcus aureus isolate 4 after 16 hrs by agar dilution method; type: functional; details: isolate 4, 16 h; summary of the method: as §1
Staphylococcus aureus [6] = assay: Antibacterial activity against methicillin-resistant Staphylococcus aureus isolate 5 after 16 hrs by agar dilution method; type: functional; details: isolate 5, 16 h; summary of the method: as §1
Staphylococcus aureus [7] = assay: Antibacterial activity against methicillin-resistant Staphylococcus aureus isolate 6 after 16 hrs by agar dilution method; type: functional; details: isolate 6, 16 h; summary of the method: as §1
Staphylococcus aureus [8] = assay: Antibacterial activity against methicillin-resistant Staphylococcus aureus after 18 hrs in presence of 10% human serum by resazurin dye-based assay; type: functional
Summary of the method: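 One clinical MRSA strain grown to exponential phase (OD600 = 0.5), diluted to 10^6 CFU/ml in Mueller-Hinton broth; 100 μl compound dilutions mixed with 100 μl bacteria with or without 10% human serum, 18 h at 37 °C. Resazurin (0.66 mM, 50 μl) then added and read visually.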

Staphylococcus aureus [9] = assay: Antibacterial activity against methicillin-resistant Staphylococcus aureus infected in C57BL/6J mouse assessed as reduction in bacterial load in blood at 50 mg/kg, ip administered 1 and 5 hrs postinfection and measured at 12 hrs post bacterial infection; type: functional, organism-based
Summary of the method: (§2)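 Female C57BL/6J mice, 6–8 weeks, 18–21 g, infected ip with 2 × 10^7 CFU MRSA in 0.2 ml saline with 5% hog gastric mucin. Dosed ip 50 mg/kg at 1 and 5 h post-infection; test agents at 5 mg/mL in 12.5% DMSO/30% propanediol/30% PEG400/27.5% saline, vancomycin in saline, saline control. At 12 h blood and homogenized kidneys plated on LB agar overnight at 37 °C for CFU; n = 5, mean ± SEM, unpaired two-tailed t-test.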

Staphylococcus aureus [10] = assay: Antibacterial activity against methicillin-resistant Staphylococcus aureus infected in C57BL/6J mouse assessed as reduction in bacterial load in kidney at 50 mg/kg, ip administered 1 and 5 hrs postinfection and measured at 12 hrs post bacterial infection; type: functional, organism-based; summary of the method: as §2
Mus musculus [11] = assay: Toxicity in C57BL/6J mouse infected with methicillin-resistant Staphylococcus aureus assessed as mouse death at 50 mg/kg, […] measured within 48 hrs; type: organism-based; details: in vivo, ip
Staphylococcus aureus [12] = assay: Antibacterial activity against methicillin-resistant Staphylococcus aureus infected in C57BL/6J mouse assessed as protection against lethal peritonitis by measuring mouse survival at 50 mg/kg, ip administered 1 and 5 hrs postinfection and measured up to 24 hrs post infection; type: functional, organism-based
Summary of the method: (§3)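 Lethal peritonitis: female C57BL/6J mice, 6–8 weeks, 18–21 g, infected ip with 2 × 10^7 CFU MRSA in 0.5 ml saline with 5% (w/v) mucin. Treated ip 0.2 mL/mouse at 1 and 5 h post-infection (n = 5/group): 50 mg/kg at 5 mg/mL in 12.5% DMSO vehicle, or 10 mg/kg at 1 mg/mL in 2.5% DMSO/30% propanediol/30% PEG400/37.5% saline; vancomycin in saline, saline control. Checked twice daily for survival and body weight over 7 days.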

Mus musculus [13] = assay: Toxicity in C57BL/6J mouse infected with methicillin-resistant Staphylococcus aureus assessed as effect on mouse body weight at 10 mg/kg, ip administered 1 and 5 hrs postinfection and measured for 7 days; type: organism-based; details: in vivo, 168 h; summary of the method: as §3

For C[C@]12C[C@@]34C=C(c5cc6cccc7ccc8cccc5c8c76)C(=O)[C@@](C)(CCC(=O)Nc5c(O)ccc(C(=O)O)c5O)[C@@H]3[C@H](C[C@H]1C4)O2, the MIC (Staphylococcus aureus [1]) was 2 µg/mL (≈ 3.12 µM), the MIC (Staphylococcus aureus [2]) was 2 µg/mL (≈ 3.12 µM) and the MIC (Staphylococcus aureus [3]) was 2 µg/mL (≈ 3.12 µM). For the same compound, the MIC (Staphylococcus aureus [4]) was 4 µg/mL (≈ 6.23 µM), the MIC (Staphylococcus aureus [5]) was 2 µg/mL (≈ 3.12 µM) and the MIC (Staphylococcus aureus [6]) was 4 µg/mL (≈ 6.23 µM). The MIC (Staphylococcus aureus [7]) was 2 µg/mL (≈ 3.12 µM), the MIC (Staphylococcus aureus [8]) was 4 µg/mL and the Activity (Staphylococcus aureus [9]) was “Active”. The Activity (Staphylococcus aureus [10]) was “Active”, the Activity (Mus musculus [11]) was “Toxic” and the Activity (Staphylococcus aureus [12]) was “inactive”. For the same compound, the Activity (Mus musculus [13]) was “Non-Toxic”.
